# In the library only some 1.5% were active in any assay of this set; here they are far more common.
# NR1D1 modulator: modulates human Rev-erb alpha binding to DNA; P20393; Rev-erbα–FITC-DNA binding, fluorescence polarization, 90 min; activity, % at 10 µM; actives 0.79% (n = 370,000); AID 1259318;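 active means activity above about 14%, limit read from the data; passing the limit was not always enough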;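 further: 0% = DMSO wells with 35 nM protein and 100% = DMSO wells with 750 nM protein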
# Target sequence (P20393 whole entry, looked up): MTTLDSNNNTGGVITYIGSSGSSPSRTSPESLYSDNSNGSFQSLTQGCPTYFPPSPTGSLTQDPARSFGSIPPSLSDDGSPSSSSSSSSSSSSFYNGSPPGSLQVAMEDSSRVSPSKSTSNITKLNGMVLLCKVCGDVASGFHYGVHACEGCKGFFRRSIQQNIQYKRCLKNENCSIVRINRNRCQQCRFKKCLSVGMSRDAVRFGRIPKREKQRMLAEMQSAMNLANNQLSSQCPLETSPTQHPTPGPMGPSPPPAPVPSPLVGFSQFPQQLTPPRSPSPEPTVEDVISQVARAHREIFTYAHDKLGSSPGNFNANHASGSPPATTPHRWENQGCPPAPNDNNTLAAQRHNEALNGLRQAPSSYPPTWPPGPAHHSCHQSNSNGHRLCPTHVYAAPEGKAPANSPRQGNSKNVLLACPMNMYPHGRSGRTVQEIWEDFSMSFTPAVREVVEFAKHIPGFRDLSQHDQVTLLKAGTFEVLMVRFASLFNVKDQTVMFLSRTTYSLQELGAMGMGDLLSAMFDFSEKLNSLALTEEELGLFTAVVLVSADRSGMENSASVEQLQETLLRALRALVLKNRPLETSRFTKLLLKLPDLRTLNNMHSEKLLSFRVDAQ
# NR2E3 ag-1: activates human NR2E3 receptor. Q9Y5X4. AID 602229. CHO-S Gal4-NCOR/VP16-NR2E3 two-hybrid, luciferase. inhibition of corepressor binding, % at 3.98 µM. actives 0.35% (n = 360,000);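 active means inhibition above the mean of all tested compounds plus 3 SD, cut at about 70% in these data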;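 further: 0% = DMSO with NR2E3 transfected cells and 100% = cells lacking NR2E3 construct; higher means lower luciferase signal from less NR2E3 corepressor binding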
# PG9 Ab binder: PG9 antibody binding by small molecule | AID 624416 | inhibition, % at 6.7 µM | TR-FRET gp120-PG9 antibody binding | actives 0.43% (n = 360,000); in the data active means inhibition above about 8.5%
# NR2E3 ag-2: agonists of human nuclear receptor NR2E3; Q9Y5X4; GST-NR2E3/biotin-RetCOR TR-FRET, 1536-well; inhibition of corepressor binding, % at 4.78 µM; actives 0.12% (n = 320,000); AID 2300;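 active means percent inhibition above the cutoff of mean plus 3 SD of all tested compounds, set per screening campaign, cut at about 20% in these data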;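 further: 0% = DMSO wells and 100% = biotin wells as full block of FRET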
#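 system = GST-tagged NR2E3 plus biotinylated RetCOR corepressor | input = 1.35 nM GST-NR2E3 | also added = 7 nM biotin-RetCOR | schedule = 5 h incubation at 4 °C | measured by = TR-FRET with europium anti-GST and streptavidin-D2, 340 nm excitation | read-out = percent loss of FRET ratio relative to control wells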
# NR2E3 ag conf: NR2E3 agonism confirmed in two-hybrid assay; shares compounds with NR2E3 ag-1; CHO-S mammalian two-hybrid NR2E3-NCOR, luciferase luminescence; inhibition, % at 3.98 µM; actives 51% (n = 2,300); AID 624378;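 active means average inhibition above a cutoff equal to the mean inhibition of all tested compounds plus one SD, cut at about 70% in these data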;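 further: 0% = DMSO in NR2E3 cells and 100% = DMSO in cells lacking NR2E3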
# VP16 counter: counter-screen for NR2E3 agonists: GAL4-VP16 reporter inhibitors | shares compounds with NR2E3 ag-1 | CHO-S GAL4-VP16 luciferase reporter, luminescence | inhibition, % at 3.98 µM | actives 29% (n = 2,300) | AID 624379;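 active means mean inhibition above a cutoff equal to the average over all tested compounds plus one standard deviation, cut at about 70% in these data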;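 further: luciferase from a UAS reporter driven by GAL4-VP16 transactivation; 0% = DMSO with VP16-transfected cells and 100% = DMSO with cells lacking VP16; higher means less reporter light so more repression of VP16 activity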
# * hit, by the source's call; / = not tested or not shown.
SMILES,NR1D1 modulator,NR2E3 ag-1,PG9 Ab binder,NR2E3 ag-2,NR2E3 ag conf,VP16 counter
COc1ccc2nc(-c3ccc(CN4CCC5(CC4)CNc4ccccc45)cc3)c(-c3ccccc3)nc2c1,-4,/,0,/,/,/
CC(C)N=C(N)N=C(N)Nc1ccc(Cl)cc1,-5,89*,-2,3,88*,60
CC(=O)c1cccc(NS(=O)(=O)c2ccc(-c3cc(C)no3)s2)c1,2,96*,-3,5,70*,60
CCCc1nc2c(=O)n(C)c(=O)nc-2n(C)n1,-27,104*,-1,/,101*,86*
CC1(C)CC(=Cc2cc(O)ccc2[N+](=O)[O-])C(=O)c2ccccc21,/,98*,/,/,99*,71*
COc1ccc(/C=C2/CSC/C(=C/c3ccc(OC)c(OC)c3)C2=O)cc1OC,-8,64,0,/,38,29
COc1ccc(C[C@@H]2OC3(C=CC(=O)C=C3)O[C@H]2Cc2ccc(OC)cc2)cc1,/,97*,/,/,96*,54
CC(=O)c1ccc(N2CCN(c3ncc(C(F)(F)F)cc3Cl)CC2)cc1,-4,0,1,3,/,/
COc1ccc(-c2ccc(C#N)c(SCC(=O)NCCc3ccccc3)n2)cc1OC,/,0,/,-3,/,/
Cc1ccc(NC(=O)C(C)c2ccc(-c3ccccc3)c(F)c2)cc1 (stereo not given),3,74*,-1,0,89*,77*
Cc1ccc2nc(SCC(=O)Nc3ccc4c(c3)CCC4)[nH]c2c1,-5,2,0,0,/,/
O=[N+]([O-])c1cc([N+](=O)[O-])c(Oc2cccc3ccccc23)cc1NN1CCCCC1,8,-7,1,/,/,/
O=C1COc2ccc(C(=O)COC(=O)Cc3c(F)cccc3Cl)cc2N1,0,-21,0,/,/,/
CC(=O)/C(N=Nc1ccc2c(c1)OCCO2)=C(\C)O,-2,52,-3,-2,31,12
CCn1nc(C)c(CNC(=O)c2cc(COc3ccc(F)cc3Cl)on2)c1C,3,51,0,1,86*,71*
Cc1cccc(CSc2cccc3cccnc23)c1,14,88*,0,3,-51,-104
COc1cccc(-c2cc(C(F)(F)F)n3ncc(C(=O)NCC4CCCO4)c3n2)c1 (stereo not given),11,-11,0,-1,/,/
Cc1onc(-c2ccccc2Cl)c1C(=O)Nc1nc2c(s1)CCCC2,-3,82*,-1,5,86*,-41
CC(C)CN1C(=O)N2Cc3ccccc3C2CS1(=O)=O (stereo not given),-2,/,/,/,/,/
Cc1cccc(-n2ncc3c2CCCC3NC(=O)Cc2c(C)noc2C)c1C (stereo not given),0,60,-3,0,54,57
NCCCC[C@H](N)C(=O)O,-1,/,/,/,/,/
CCCCNC(=O)OCCCN1CCC2(CCC(c3ccccc3)CC2)C1 (stereo not given),6,/,/,/,/,/
COc1cnc(-c2ccccn2)nc1Oc1ccc(Cl)cc1,-1,79*,-1,-1,24,-25
COC(=O)CSc1nc(C)c(Oc2ccccc2)c(=O)[nH]1,0,10,0,4,/,/
COc1cc(NC(=O)C2CCCN(S(=O)(=O)c3ccccc3)C2)cc(OC)c1 (stereo not given),4,/,/,/,/,/
SMILES,NR1D1 modulator,NR2E3 ag-1,PG9 Ab binder,NR2E3 ag-2,NR2E3 ag conf,VP16 counter
CCOC(=O)N1CCC(NC(=O)C2CCCN(Cc3nc(-c4cccc(C)c4)oc3C)C2)CC1 (stereo not given),-2,75*,-1,1,76*,68
COc1ccc(OC)c(NC(=O)CSc2nc3scc(C)c3c(=O)[nH]2)c1,-4,-20,0,1,/,/
CC(C)[C@H](N)C(=O)N[C@@H](Cc1ccccc1)C(=O)N1CCC2CCN(S(=O)(=O)c3ccccc3)CC21 (stereo not given in full),7,/,/,/,/,/
Cc1cc(N2CCOCC2)n2ncc(-c3ccc(Cl)cc3)c2n1,8,12,1,-1,/,/
CCN(C1CCCCC1)S(=O)(=O)c1ccc(S(=O)(=O)NCc2ccncc2)cc1,6,91*,-3,1,88*,74*
CCOC(=O)c1ccc2c(c1)C1C=CCC1C(C(=O)O)N2 (stereo not given),/,/,/,9,/,/
O=C(Nc1ccccc1)c1ccccc1NS(=O)(=O)c1ccc(Cl)s1,2,102*,2,1,99*,86*
CCCCCNC(=O)c1ccc2c(=O)n(CCCOCC)c(=S)[nH]c2c1,1,-2,-2,2,/,/
O=S(=O)(NCCN1CCOCC1)c1ccc(Oc2ccccc2Cl)cc1,3,53,-2,-2,53,55
CCCC(=O)N1CCN(c2ccc(NC(=O)c3cc4ccccc4o3)cc2Cl)CC1,4,51,1,2,40,26
COCc1nnc(NC(=O)c2ccc(S(=O)(=O)N(CC(C)C)CC(C)C)cc2)o1,12,77*,-2,-1,89*,28
O=c1cc(-c2ccccc2)[nH]n1-c1ccccc1,-1,-21,-2,/,/,/
Cc1ccc(NC(=O)O/N=C/c2c(C)nn(C(C)(C)C)c2C)cc1Cl,-1,100*,1,4,83*,96*
Cc1nn(Cc2cccc(F)c2)c(C)c1NC(=O)c1ccc(COc2ccccc2Cl)cc1,0,79*,-1,-2,94*,40
Cc1ccc(S(=O)(=O)/N=C2\C=C(Nc3cccc(C(=O)O)c3)C(=O)c3ccccc32)cc1,-3,-27,-9,3,/,/
CC(COc1cccc(C(F)(F)F)c1)CN1CCC(C(O)(c2ccccc2)c2ccccc2)CC1 (stereo not given),1,/,/,/,/,/
O=C1N[C@H](Cc2ccccc2)COC(=O)[C@H](Cc2ccc(F)cc2)C/C=C\C[C@H]1CC(=O)N(CCO)Cc1ccccc1,2,62,0,/,63,16
CC(C)CNC(=O)OCc1cn(Cc2ccccc2Cl)nn1,0,/,/,/,/,/
C=CCN1[C@H](C#N)[C@@H](c2ccccc2)[C@H]1CO,2,/,/,/,/,/
O=C1C(=O)c2cccnc2-c2ncccc21,-2,72*,-1,/,89*,39
FC(F)(F)c1ccccc1-n1c(-c2ccco2)n[nH]c1=S,-2,63,1,0,20,3
Nc1ncnc2c(C3OC(CO)C(O)C3O)scc12 (stereo not given),3,100*,1,/,97*,96*
C#C[C@]1(O)CCC2C3CCc4cc(OC5CCCC5)ccc4C3CC[C@@]21C (stereo not given in full),3,/,/,/,/,/
